Experimental data: ChEMBL document CHEMBL1123290, “Synthesis, antimalarial activity, and quantitative structure-activity relationships of tebuquine and a series of related 5-[(7-chloro-4-quinolinyl)amino]-3-[(alkylamino)methyl] [1,1'-biphenyl]-2-ols and N omega-oxides” (1986)

What was measured:
Format in all cases: functional
[1] = tested on: Plasmodium berghei; assay: Change in mean survival time for control (average 6.2 days) versus treated mice (Mus musculus) after 20 mg/kg subcutaneous dose
[2] = tested on: Plasmodium berghei; assay: Change in mean survival time for control (average 6.2 days) versus treated mice (Mus musculus) after 320 mg/kg subcutaneous dose
[3] = tested on: Plasmodium berghei; assay: (§1) Change in mean survival time for control (average 6.2 days) versus treated mice (Mus musculus) 72 hrs after […] subcutaneous dose
[4] = tested on: Plasmodium berghei; assay: Change in mean survival time of Plasmodium berghei infected mice (Mus musculus) on 1.25 mg/kg subcutaneous dose
[5] = tested on: Plasmodium berghei; assay: Antimalarial activity as 60-day survivors in Plasmodium berghei infected mice (Mus musculus) after single 160mg/kg subcutaneous dose 72 hr post infection
Summary of the method: (§2)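 Mice were infected with a normal drug-sensitive Plasmodium berghei strain. At 72 h postinfection each received one subcutaneous dose of compound dissolved or suspended in peanut oil, in five-mouse groups per dose. The read-out was the number of mice alive at 60 days postinfection, which were scored as cured.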

[6] = tested on: Mus musculus; assay: Antimalarial activity, administered as a single subcutaneous dose of 80 mg/kg, 72 hrs post infection measured as number of mice (Mus musculus) surviving at 60 days post infection; summary of the method: as §2
[7] = tested on: Plasmodium berghei; assay: Change in mean survival time in control (average 6.2 days) versus treated mice (Mus musculus) after 80 mg/kg subcutaneous dose
[8] = tested on: Plasmodium berghei; assay: Change in mean survival time of Plasmodium berghei infected mice (Mus musculus) after 5 mg/kg subcutaneous dose
[9] = tested on: Plasmodium berghei; assay: Change in mean survival time for control (average 6.2 days) versus treated mice (Mus musculus) after 160 mg/kg subcutaneous dose
[10] = tested on: Plasmodium berghei; assay: Antimalarial activity as 60-day survivors in infected mice (Mus musculus) after single 320mg/kg subcutaneous dose 72 hr post infection; summary of the method: as §2
[11] = tested on: Plasmodium berghei; assay: Change in mean survival time for control (average 6.2 days) versus treated mice (Mus musculus) after 40 mg/kg subcutaneous dose
[12] = tested on: Plasmodium berghei; assay: Change in mean survival time of Plasmodium berghei infected mice (Mus musculus) after […] subcutaneous dose
[13] = tested on: Mus musculus; assay: Antimalarial activity, administered as a single subcutaneous dose of 640 mg/kg, 72 hrs post infection measured as number of mice (Mus musculus) surviving at 60 days post infection; summary of the method: as §2
[14] = tested on: Plasmodium berghei; assay: Difference in mean survival time of Plasmodium berghei infected mice (Mus musculus) after 10 mg/kg subcutaneous dose
[15] = tested on: Plasmodium berghei; assay: Antimalarial activity in primary screen
[16] = tested on: Mus musculus; assay: Antimalarial activity, administered as a single subcutaneous dose of 40 mg/kg, 72 hrs post infection measured as number of mice (Mus musculus) surviving at 60 days post infection; summary of the method: as §2
[17] = tested on: Plasmodium berghei; assay: Antimalarial activity as 60-day survivors in infected mice (Mus musculus) after single 20 mg/kg subcutaneous dose 72hr post infection; summary of the method: as §2
[18] = tested on: Plasmodium berghei; assay: Change in mean survival time for control (average 6.2 days) versus treated mice (Mus musculus) 72 hrs after 5 mg/kg subcutaneous dose
[19] = tested on: Plasmodium berghei; assay: Change in mean survival time for control (average 6.2 days) versus treated mice (Mus musculus) 72 hrs after […] subcutaneous dose
[20] = tested on: Plasmodium berghei; assay: as §1; remark: listed apart in the source
[21] = tested on: Mus musculus; assay: Antimalarial activity of compound administered as a single subcutaneous dose of 10mg/kg, 72 hrs post infection measured as number of mice (Mus musculus) surviving at 60 days post infection; summary of the method: as §2
[22] = tested on: Plasmodium berghei; assay: Change in mean survival time for control (average 6.2 days) versus treated mice (Mus musculus) 72 hrs after 10 mg/kg subcutaneous dose
[23] = tested on: Plasmodium berghei; assay: Change in mean survival time for control (average of 6.2 days) versus treated mice (Mus musculus) 72 hrs after 80 mg/kg subcutaneous dose
[24] = tested on: Plasmodium berghei; assay: Change in mean survival time for control (average 6.2 days) versus treated mice (Mus musculus) 72 hrs after 20 mg/kg subcutaneous dose
[25] = tested on: Plasmodium berghei; assay: Change in mean survival time for control (average 6.2 days) versus treated mice (Mus musculus) 72 hrs after 320 mg/kg subcutaneous dose
[26] = tested on: Plasmodium berghei; assay: Difference in mean survival time in mice (Mus musculus) (control = 6.2 days) after single 40mg/kg subcutaneous dose 72hr post infection
[27] = tested on: Plasmodium berghei; assay: Change in mean survival time for control (average 6.2 days) versus treated mice (Mus musculus) 72 hrs after 640 mg/kg subcutaneous dose
[28] = tested on: Plasmodium berghei; assay: Change in mean survival time for control (average 6.2 days) versus treated mice (Mus musculus) 72 hrs after 160 mg/kg subcutaneous dose

SMILES	Delta MST [1]	Delta MST [2]	Delta MST [3]	Delta MST [4]	No. of mice cured [5]	No. of mice cured [6]	Delta MST [7]	Delta MST [8]	Delta MST [9]	No. of mice cured [10]	Delta MST [11]	Delta MST [12]	No. of mice cured [13]	Delta MST [14]	ED30 [15]	No. of mice cured [16]	No. of mice cured [17]	Delta MST [18]	Delta MST [19]	Delta MST [20]	other results
CCN(CC)Cc1cc(Nc2cc[n+]([O-])c3cc(Cl)ccc23)cc(-c2ccc(SC)cc2)c1O	6.5 days	18.6 days	27.3 days	0.1 days	1	1	9.4 days	1.5 days	19.9 days	4	10.3 days	0.5 days	2	2.1 days	158 mg/kg						
CCN(CC)Cc1cc(Nc2cc[n+]([O-])c3cc(Cl)ccc23)cc(-c2ccccc2F)c1O	12.2 days	31.9 days	35.6 days	-0.1 days	3		15.6 days	1.5 days	20.1 days	2	17.1 days	-0.1 days	4	6.1 days	48.4 mg/kg	1					
CC(C)(C)NCc1cc(Nc2cc[n+]([O-])c3cc(Cl)ccc23)cc(-c2ccccc2)c1O	21 days	14.5 days	14 days	-0.3 days	2	1	15.5 days	4.5 days	23.2 days	3	21 days	-0.1 days	3	12.5 days		1	1				
CCN(CC)Cc1cc(Nc2ccnc3cc(Cl)ccc23)cc(-c2ccccc2)c1O					5	5				5			5		10.4 mg/kg	5	5	0.7 days	0.3 days	0.3 days	No. of mice cured [21]: 2; Delta MST [22]: 11.9 days
CCN(CC)Cc1cc(Nc2cc[n+]([O-])c3cc(Cl)ccc23)cc(-c2ccc(F)cc2)c1O	14.1 days	8.6 days	15 days	0.5 days	5	4	23.6 days	5.1 days		4	21.7 days	2.1 days		10.5 days	19.7 mg/kg	2					
CCN(CC)Cc1cc(Nc2cc[n+]([O-])c3cc(Cl)ccc23)cc(-c2cccc(Cl)c2)c1O	16.5 days	21.9 days	16.4 days	0.3 days	4	2	25.6 days	2.1 days	28.9 days	4	25.9 days	0.7 days	3	9.7 days	27.4 mg/kg	2					
CC(C)(C)NCc1cc(Nc2ccnc3cc(Cl)ccc23)cc(-c2ccc(C(F)(F)F)cc2)c1O													3			2		11.8 days	3.4 days	0.2 days	Delta MST [23]: 10.7 days; Delta MST [24]: 21.2 days; Delta MST [25]: 12.1 days; Delta MST [26]: 14.9 days; No. of mice cured [21]: 1; Delta MST [22]: 10.4 days; Delta MST [27]: 11.7 days; Delta MST [28]: 9.1 days
CCN(CC)Cc1cc(Nc2ccnc3cc(Cl)ccc23)cc(-c2c(F)c(F)c(F)c(F)c2F)c1O					4	5				5			5		7.4 mg/kg	4	1	12.9 days	7.9 days	3.5 days	Delta MST [24]: 18.8 days; Delta MST [26]: 20.5 days; No. of mice cured [21]: 2; Delta MST [22]: 18.8 days; Delta MST [28]: 47 days
CCCCN(CCCC)Cc1cc(Nc2cc[n+]([O-])c3cc(Cl)ccc23)cc(-c2ccc(Cl)cc2)c1O	3.2 days	21.2 days	31.7 days	0.4 days			8 days	0.4 days	12		2.2 days	-0.2 days	1	-0.2 days						0.4 days	
CCN(CC)Cc1cc(Nc2ccnc3cc(Cl)ccc23)cc(-c2ccc(Cl)cc2)c1O [TEBAQUINE]					4	5				2			1			5	1	20.7 days	0.1 days	0.1 days	Delta MST [24]: 33.7 days; Delta MST [25]: 11.2 days; No. of mice cured [21]: 1; Delta MST [22]: 30.2 days; Delta MST [27]: 11.9 days; Delta MST [28]: 11.9 days
